PolyA inhibitor – polyadenylation inhibitors in yeast reporter cells, primary screen, luminescence, S. cerevisiae; AID 1875, 2009; activity score, % at 12 µM; 300,000 compounds, 0.02% hits; S. cerevisiae SKY197-pL101 polyadenylation reporter, beta-gal luminescence; efflux-impaired pdr1/pdr3 knockout yeast; score 100 = 6 SD above DMSO;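 active means lowest replicate activity score at least 50, where 100 means six control SD above control mean; inconclusive means lowest score under 50 but half or more replicates reach 50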;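 further: yeast exposed to compound for 9 h at 30 °C; higher score means more reporter readthrough which indicates perturbed polyadenylation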
T cell modulator – modulators of CD8 T cell-vesicle binding, primary screen, mouse 2C CD8+ T cells, flow cytometry; AID 2052, 2009; 330,000 compounds, 0.068% hits; 2C CD8+ T cell-vesicle binding; stronger effect = lower value; response (vesicle binding), % at 7 µM;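 active means response, share of CD8 T cells binding vesicles, and their 90th percentile fluorescence all below set limits, cut at about 80% in these data, passing the limit was not always enough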;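 further: values below 100% mean blocked vesicle binding to the CD8+ T cells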
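Assay system – 2C mouse CD8+ T cells · Also added – QL9-loaded Drosophila micro-vesicles · Timing – Cell–vesicle co-incubation 1.5 h at 37 °C, staining 20 min on ice · Signal – flow cytometry of vesicle-bound cells · Measure – percent CD8+ FL2 mean versus row control · Controls – Peptide-free naked vesicles (low) and QL9 vesicles with 0.7% DMSO vehicle (high)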
Rce1 inh – yeast Rce1p protease inhibitors, primary screen, biochemical, fluorescence, cell-free homogeneous; CAAX prenyl protease 2 (Saccharomyces cerevisiae (strain ATCC 204508 / S288c)), Q03530; yeast membranes, quenched prenylated peptide cleavage fluorescence; calls only; 290,000 compounds, 0.27% hits;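 active means fall in fluorescence gain of 50% or more versus controls, with final raw signal at or below 3038400; inconclusive means same 50% fall but final raw signal above 3038400; inactive means fall in fluorescence gain under 50%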
Target sequence (Q03530 whole entry, looked up): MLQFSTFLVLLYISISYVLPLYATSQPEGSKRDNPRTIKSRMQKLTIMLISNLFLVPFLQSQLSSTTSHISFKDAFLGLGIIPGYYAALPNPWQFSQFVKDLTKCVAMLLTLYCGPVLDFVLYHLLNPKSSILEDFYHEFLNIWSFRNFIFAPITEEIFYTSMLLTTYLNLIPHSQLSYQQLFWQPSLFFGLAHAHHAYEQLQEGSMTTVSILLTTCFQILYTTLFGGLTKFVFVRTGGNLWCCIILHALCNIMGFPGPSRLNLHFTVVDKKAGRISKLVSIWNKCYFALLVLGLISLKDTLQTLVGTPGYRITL
aDG glyco up – activators of alpha-DG glycosylation, primary screen, uHTS, Pro5-aDG cells, AlphaScreen; alpha-DG glycosylation AlphaScreen (IIH6); 0% Pro5, 100% B10-LARGE cell signal; activation, % at 10 µM; 360,000 compounds, 0.22% hits; AID 624168, 2012;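 active means activation of at least 8% versus controls, or a plate z-score of at least 8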;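 further: Pro5 are CHO cells carrying HIG-tagged alpha-DG that lacks glycosylation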
A number is an active result; – = inactive; ? = inconclusive; · = no result given; + = active, no number; ! = a repeat was not active. Compounds with a hit are over-represented: about 0.51% of the library has one in this group of screens.

SMILES	PolyA inhibitor	T cell modulator	Rce1 inh	aDG glyco up
Cc1cc2cc(C(=O)N3CCc4c([nH]c5ccccc45)C3c3ccccn3)ccc2o1 (centres undefined)	–	–	+	–
Cc1ccccc1S(=O)(=O)c1cc(C#N)c(=O)[nH]c1N	–	–	+	–
N#CCCN(C(=O)COC(=O)COc1ccccc1Cc1ccccc1)c1ccccc1	·	–	·	–
c1ccc(CCNc2ncnc3ccccc23)cc1	–	–	–	8.7
NCCCn1c(C(=O)c2cc(Cl)c(N)c(Cl)c2)c2ccc(C(F)(F)F)cc2[n+]1[O-]	–	–	+	–
CCOc1ccc2[nH]c3c(N4CCc5ccccc5C4)ncnc3c2c1	–	–	+	–
COc1ccc(C2CC(C)(c3ccc(OC)cc3OC)Nc3ccccc3N2)c(OC)c1 (centres undefined)	–	66	–	–
COc1ccc(-c2noc([C@@H]3O[C@H](CO)[C@H](O)[C@H](O)[C@H]3O)n2)cc1OC	·	·	·	–
Cc1ccc(NC(=O)C=NOCC(=O)Nc2cc(C)cc(C)c2)cc1	·	–	·	–
COc1cccc(-c2csc(N3CCN(C(=O)NC45CC6CC(CC(C6)C4)C5)CC3)n2)c1	–	–	+	–
O=C(COC(=O)Cc1ccc(S(=O)(=O)N2CCOCC2)s1)NCc1ccc(Cl)cc1	56.3	–	–	–
Cc1ccc[n+](CC(=O)Nc2cc(C(F)(F)F)ccc2Cl)c1	–	–	–	–
COC(=O)c1ccncc1N	–	–	–	–
CCOC(=O)C[n+]1ccc2c([nH]c3ccccc32)c1C	–	–	+	–
Cc1ccc(CSCC(=O)Nc2cc(S(=O)(=O)N3CCOCC3)ccc2OCC(F)(F)F)cc1	·	·	·	–
CN(C)CCN(C(=O)c1ccc2ccccc2c1)c1nc2ccc(F)cc2s1	–	–	+	–
Cc1c(C(=O)OCC(=O)NCc2ccco2)oc2ccccc12	·	65.3	·	–
COc1ccc(CNC(=O)C/C(C)=N/NC(=O)COc2ccc(Br)cc2)cc1	–	–	–	–
O=C(Nc1cccc2ncccc12)c1cccnc1	–	–	+	–
c1ccc(Nc2cccc(Nc3ccccc3)n2)cc1	–	–	+	–
COc1cc2ccccc2cc1C(=O)N(CCN(C)C)c1nc2ccc(C)cc2s1	–	–	+	–
Cc1c(C(C)C)c(=O)n(-c2ccc(S(=O)(=O)NCc3ccccc3)cc2)n1C	–	–	–	8.4
CCCCCCC#Cc1ccc2c(c1)COc1c3ccccc3nn1-2	–	0.0	–	–
CCC(C)(C)c1ccc(OCCCC[n+]2cccc(C)c2)c(C(C)(C)CC)c1	–	·	+	–
C[C@H](CO)N1C[C@H](C)[C@@H](CN(C)C(=O)NC2CCCCC2)Oc2ccc(NS(=O)(=O)c3cn(C)cn3)cc2C1=O	·	–	·	–
SMILES	PolyA inhibitor	T cell modulator	Rce1 inh	aDG glyco up
O=C(NCc1ccccc1Br)c1cccs1	·	·	·	–
CC(=O)Oc1ccc(C(=O)Nc2cccc3c2CCCC3)cc1	–	–	–	–
OC[C@@H]1CN(Cc2ccc3c(c2)OCO3)C[C@H](n2cnc3c(NC4CC4)ncnc32)O1	·	·	·	–
Cc1cc(NC(=O)COC(=O)c2nccnc2N)n(-c2ccccc2)n1	–	–	+	–
Cc1ccc2c(CN3CCN(Cc4ccc5c(c4)OCO5)CC3)cc(=O)oc2c1C	–	–	+!	–
c1ccc(OCc2nc(-c3cccs3)no2)cc1	–	–	–	–
COc1ccc(C(C(=O)NC2CCCCC2)N(C(=O)c2snc(C(N)=O)c2N)c2ccc(OC)cc2OC)cc1 (centres undefined)	–	–	+	–
Cc1ccc(N(CC(=O)N2CCCC2)S(C)(=O)=O)c(C)c1	–	–	–	–
N#Cc1ccc(CSc2nnc(-c3ccccn3)n2-c2ccccc2)cc1	–	–	–	–
O=C(NCC1CC1)c1ccc(Nc2nc3ccc(Br)cc3[nH]2)cc1	–	–	+	–
CC(C)CC(=O)Nc1ccc2oc(-c3cccnc3)nc2c1	–	–	+	–
O=C(O)c1cc(Cl)n[nH]c1=O	·	·	·	–
COc1ccc(OC)c(Nc2nc(C)nc3c2oc2ccccc23)c1	–	–	–	–
N#Cc1ccc(CSc2nnc(-c3c[nH]c4ccccc34)n2-c2ccccc2)cc1	–	–	+	–
Cc1oc2c(CN3CCCC3)c(O)ccc2c(=O)c1-c1ccc(Br)cc1	–	–	+	–
CC(C)Cc1cc(CN2CCCC(CO)(Cc3cccc(Cl)c3)C2)[nH]n1 (centres undefined)	–	–	–	–
CN(C)/C=N/c1c(C#N)cnn1-c1ncnc2sc(-c3ccccc3)cc12	–	–	+	–
c1ccc2c(-c3cn4ccccc4n3)c[nH]c2c1	–	–	+	·
CCc1ccc2nc(N(CCN(C)C)C(=O)c3ccc4ccccc4c3)sc2c1	–	–	–	–
CC1COc2c(N3CCN(C)CC3)c(F)cc3c(=O)c(C(=O)O)cn1c23 (centres undefined)	–	–	+	–
COc1ccc(C(=O)/C=C/c2ccc(OC)cc2OC)c(O)c1	–	–	+	–
O=[N+]([O-])c1ccc(S(=O)(=O)NN=CCCc2ccccc2)cc1	·	·	·	–
O=c1[nH]cccc1-c1nc2ccccc2n1Cc1cccc(Cl)c1	–	–	+	–
COc1cc2[nH]c3c(=O)n(N)c(=O)[nH]c3c2cc1OC	–	–	–	–
CN(CC(=O)NCCc1ccc(S(N)(=O)=O)cc1)CC(=O)Nc1ccccc1C(F)(F)F	·	–	·	–
SMILES	PolyA inhibitor	T cell modulator	Rce1 inh	aDG glyco up
CC(C)(C)Nc1nc2nonc2nc1NC(C)(C)C	–	0.0	–	–
COc1cccc(C2CC(c3ccc(Br)cc3)=NN2C(=O)c2ccncc2)c1OC (centres undefined)	–	–	+	–
CCOc1ccc(NC(=O)c2ccc(NC(=O)c3cn4c5c(c(N6CCN(C)CC6)c(F)cc5c3=O)OCC4C)cc2)cc1 (centres undefined)	–	–	–	–
CCOc1ccc(C2C=C(c3ccc(C)cc3)Nc3ncnn32)cc1 (centres undefined)	–	30	–	·
Cc1cc(/C=N/n2cnnc2)c(C)n1-c1ccc(OCc2ccccc2F)cc1	–	–	–	5.9
COc1cc(S(=O)(=O)n2ccc(C)n2)c(C)cc1C	·	·	·	–
Cc1cc2ncc(S(=O)(=O)C(C)(C)C)c(N)n2n1	–	–	–	–
COc1cc(/C=C2\SC(=S)N(CCCCC(=O)O)C2=O)ccc1OS(=O)(=O)c1ccc(C)cc1	–	–	–	6.9
Cc1nc2sccn2c1-c1csc(NCc2ccccc2)n1	–	–	·	5.9
CCOCc1cc(C)[nH]c(=O)c1C#N	–	–	+	–
OCCCNc1ncnc2c1ncn2[C@H]1CN(Cc2cccs2)C[C@@H](CO)O1	·	·	·	–
Cc1cccc(-c2oc3ccc(-c4ccc5c(c4)OCO5)cc3c2/C=C/c2ccc(N)cc2)c1	–	–	–	8.1
COc1ccc(NC(=O)COC(=O)Cc2ccc(Br)cc2)cc1	–	–	–	–
